Common to all, as to assay type: functional
The subject of test [1] is Staphylococcus aureus. The test is described as follows: Effect on growth in Staphylococcus aureus FRI-1187 at 0.50 mM after 24 hrs (reference value: 100%). The method in brief:
(§1)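 Test-tube growth assay: 10 ml growth medium (brain heart infusion with 10% fetal bovine serum, MgCl2, L-glutamine) inoculated to 5 × 10^6 CFU/ml from a 24 h 37°C preculture. Compound diluted in medium, or dissolved in methanol with methanol-matched controls. After 24 h at 37°C with 5% CO2, OD600 and viable counts read. Growth given as % of CFU/ml of untreated controls in the same experiment.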

The test system of test [2] is Staphylococcus aureus. The test is described as follows: microbe, parasite or virus in culture. The conditions noted are these: 24 h.
Test [3] concerns Staphylococcus aureus. The test is described as follows: microbe, parasite or virus in culture. The note with it: 24 h. This is another data set of the same source.
In test [4] the test system is Staphylococcus aureus. The test is described as follows: Effect on growth in Staphylococcus aureus MN8 at 0.05 mM after 24 hrs (reference value: 100%). The method in brief:
as §1

Test [5] deals with Staphylococcus aureus. The test is described as follows: Effect on growth in Staphylococcus aureus MN8 at 0.01 mM after 24 hrs (reference value: 100%). The method in brief: as §1
Test [6] concerns Staphylococcus aureus. The test is described as follows: Effect on growth in Staphylococcus aureus FRI-1187 at 0.05 mM after 24 hrs (reference value: 100%). The gist of the method: as §1
Test [7] concerns Staphylococcus aureus.
Test [8] concerns Staphylococcus aureus. The test is described as follows: Effect on growth in Staphylococcus aureus MN8 at 0.10 % after 24 hrs (reference value: 100%). The method in brief:
as §1

Test [9] concerns Staphylococcus aureus. This is another data set of the same source.
The subject of test [10] is Staphylococcus aureus. The test is described as follows: Effect on growth in Staphylococcus aureus MN8 at 0.50 % after 24 hrs (reference value: 100%). The gist of the method:
as §1

Test [11] relates to Staphylococcus aureus. The test is described as follows: microbe, parasite or virus in culture. The note with it: 24 h. The source holds these as a separate data set.
In test [12] the test system is Staphylococcus aureus. The test is described as follows: Effect on growth in Staphylococcus aureus MN8 at 10.00 mM after 24 hrs (reference value: 100%). The gist of the method: as §1
Test [13] deals with Staphylococcus aureus. The test is described as follows: Effect on growth in Staphylococcus aureus MN8 at 2.50 mM after 24 hrs (reference value: 100%). The method in brief:
as §1

In test [14] the test system is Staphylococcus aureus. The test is described as follows: microbe, parasite or virus in culture. The conditions noted are these: 24 h. The source holds these as a separate data set.
Test [15] concerns Staphylococcus aureus. The test is described as follows: Effect on growth in Staphylococcus aureus MN8 at 5.00 mM after 24 hrs (reference value: 100%). The method in brief: as §1
The test system of test [16] is Staphylococcus aureus. The test is described as follows: microbe, parasite or virus in culture. The note with it: 24 h. The source holds these as a separate data set.
Test [17] relates to Staphylococcus aureus. The test is described as follows: microbe, parasite or virus in culture. The note with it: 24 h. This is another data set of the same source.
Test [18] has as its system Staphylococcus aureus. The test is described as follows: Effect on growth in Staphylococcus aureus MN8 at 0.65 mM after 24 hrs (reference value: 100%). The method in brief: as §1
The subject of test [19] is Staphylococcus aureus. The test is described as follows: microbe, parasite or virus in culture. The conditions noted are these: 24 h. This is another data set of the same source.
Test [20] deals with Staphylococcus aureus. The test is described as follows: Effect on growth in Staphylococcus aureus MN8 at 6.50 mM after 24 hrs (reference value: 100%). The gist of the method: as §1
The subject of test [21] is Staphylococcus aureus. The test is described as follows: microbe, parasite or virus in culture. The conditions noted are these: 24 h. The source holds these as a separate data set.
Test [22] relates to Staphylococcus aureus. The test is described as follows: Effect on growth in Staphylococcus aureus MN8 at 80.00 mM after 24 hrs (reference value: 100%). The gist of the method:
as §1

Test [23] relates to Staphylococcus aureus. The test is described as follows: microbe, parasite or virus in culture. The conditions noted are these: 24 h. The source holds these as a separate data set.
Test [24] has as its system Staphylococcus aureus. The test is described as follows: Effect on growth in Staphylococcus aureus MN8 at 120.00 mM after 24 hrs (reference value: 100%). The method in brief: as §1
Test [25] deals with Staphylococcus aureus. The test is described as follows: Effect on growth in Staphylococcus aureus MN8 at 9.8 mM after 24 hrs (reference value: 100%). The method in brief: as §1
Test [26] relates to Staphylococcus aureus. The test is described as follows: microbe, parasite or virus in culture. The note with it: 24 h. This is another data set of the same source.
Test [27] concerns Staphylococcus aureus. The test is described as follows: Effect on growth in Staphylococcus aureus MN8 at 37.50 mM after 24 hrs (reference value: 100%). The method in brief: as §1
For test [28], the system named is Staphylococcus aureus. The test is described as follows: microbe, parasite or virus in culture. The note with it: 24 h. The source holds these as a separate data set.
For test [29], the system named is Staphylococcus aureus. The test is described as follows: microbe, parasite or virus in culture. The note with it: 24 h. This is another data set of the same source.
For test [30], the system named is Staphylococcus aureus. The test is described as follows: Effect on growth in Staphylococcus aureus MN8 at 7.50 mM after 24 hrs (reference value: 100%). The gist of the method: as §1
For test [31], the system named is Staphylococcus aureus. The test is described as follows: microbe, parasite or virus in culture. The conditions noted are these: 24 h. The source holds these as a separate data set.
Test [32] deals with Staphylococcus aureus. The test is described as follows: microbe, parasite or virus in culture. The conditions noted are these: 24 h. This is another data set of the same source.
The test system of test [33] is Staphylococcus aureus. The test is described as follows: microbe, parasite or virus in culture. The note with it: 24 h. The source holds these as a separate data set.
In test [34] the test system is Staphylococcus aureus. The test is described as follows: Effect on growth in Staphylococcus aureus MN8 at 3.20 mM after 24 hrs (reference value: 100%). The gist of the method: as §1
Test [35] has as its system Staphylococcus aureus. The test is described as follows: Effect on growth in Staphylococcus aureus MN8 at 6.40 mM after 24 hrs (reference value: 100%). The gist of the method: as §1
The test system of test [36] is Staphylococcus aureus. The test is described as follows: microbe, parasite or virus in culture. The conditions noted are these: 24 h. This is another data set of the same source.
Test [37] has as its system Staphylococcus aureus. The test is described as follows: Effect on growth in Staphylococcus aureus MN8 at 10.7 mM after 24 hrs (reference value: 100%). The method in brief:
as §1

From ChEMBL document CHEMBL1649163, “Surfactants, aromatic and isoprenoid compounds, and fatty acid biosynthesis inhibitors suppress Staphylococcus aureus production of toxic shock syndrome toxin 1” (2009) come the findings set out here.

A word on the inhibition: it is the drop in the measured response relative to a control, in per cent.

Molecules are shown by their SMILES.

For the compound `Oc1cc(Cl)ccc1Oc1ccc(Cl)cc1Cl` [TRICLOSAN], the Activity is 35.5% in the test on Staphylococcus aureus [1], 0% in the test on Staphylococcus aureus [4], 5.6% in the test with Staphylococcus aureus [5] and 136.4% with Staphylococcus aureus [6]. Further, in the test on Staphylococcus aureus [2], testing at 500 µM gave an inhibition of 3.7%. For the same compound, the inhibition at 50 µM in the test on Staphylococcus aureus [3] was found to be 9.9%.
For the compound `CC(=O)Nc1ccc(O)cc1` [ACETAMINOPHEN], the “inhibition (INH)” value amounted to 10.8% in the test with Staphylococcus aureus [7] and 56.3% in the test on Staphylococcus aureus [9]. For the same compound, the Activity in the test with Staphylococcus aureus [8] is listed as 44.2%; in the test with Staphylococcus aureus [10] it was 13.2%.
In the test on Staphylococcus aureus [11], `CCCCCCCCCCCCCCOCCOCCOCCOC(=O)CCCCCCCCCCCCC` had an inhibition at 2500 µM of 64.9%. For the same compound, the Activity in the test on Staphylococcus aureus [12] is listed as 143.3%; in the test with Staphylococcus aureus [13], 106.6%; in the test with Staphylococcus aureus [15], 108%. Moreover, in the test on Staphylococcus aureus [14], the inhibition at 10000 µM was 22.2%. In the test on Staphylococcus aureus [16], this compound came in with an inhibition at 5000 µM of 47.4%.
`CC1=CCC(O)(C(C)C)CC1` (stereo not drawn) [TERPINEOL] displayed an inhibition at 6500 µM in the test with Staphylococcus aureus [17] of 12.4%. Besides, the Activity in the test with Staphylococcus aureus [18] is 112.7%; in the test with Staphylococcus aureus [20] it was 90.5%. The compound further displayed an inhibition at 650 µM in the test on Staphylococcus aureus [19] of 82.3%.
`C/C=C/C/C=C/CCC(=O)[C@H]1O[C@H]1C(N)=O` [CERULENIN] registered an inhibition at 80000 µM in the test with Staphylococcus aureus [21] of 8.4%. Further, the Activity turned out to be 235.1% in the test on Staphylococcus aureus [22] and 50% in the test on Staphylococcus aureus [24]. The inhibition at 120000 µM in the test with Staphylococcus aureus [23] worked out at 10.7%.
Take `O=C(O)c1ccccc1O` [SALICYLIC ACID]: in the test on Staphylococcus aureus [8], the Activity was determined as 31%. In addition, the “inhibition (INH)” value in the test with Staphylococcus aureus [9] turned out to be 26.3%.
With `CCCCCCCCCCCCOCCOCCOCCOC(=O)CC(C(=O)[O-])S(=O)(=O)[O-].[Na+].[Na+]` (stereo not drawn) [DISODIUM LAURETH SULFOSUCCCINATE], the Activity with Staphylococcus aureus [25] worked out at 10.3%. In addition, in the test with Staphylococcus aureus [26], the inhibition at 9800 µM came out at 0.6%.
In the test on Staphylococcus aureus [8], `COC(=O)c1ccc(O)cc1` [METHYLPARABEN] showed an Activity of 21.4%. The “inhibition (INH)” value with Staphylococcus aureus [9] stood at 20.7%.
As for `CC1(O)CCC(C(C)(C)O)CC1` (stereo not drawn) [TERPIN], the Activity in the test with Staphylococcus aureus [27] amounted to 118.7%; in the test on Staphylococcus aureus [30] it was 124.7%. In addition, at 37500 µM the inhibition in the test with Staphylococcus aureus [28] was 23.8%. The same compound returned an inhibition at 7500 µM with Staphylococcus aureus [29] of 77.9%.
As to `OCc1ccccc1` [BENZYL ALCOHOL], the results for the “inhibition (INH)” value in the test on Staphylococcus aureus [7] and in the test with Staphylococcus aureus [9] were 13.8% and 43.5%, respectively. Further, the figures for the Activity with Staphylococcus aureus [8] and in the test on Staphylococcus aureus [10] were 49.7% and 8.9%, respectively.
`CCCCCCCCCCCCN(CCC(=O)O)CCC(=O)O` [SODIUM LAURIMINODIPROPIONIC ACID] returned an inhibition at 2200 µM in the test with Staphylococcus aureus [31] of 1%.
For the compound `CC(=O)N[C@@H](Cc1ccc(O)cc1)C(=O)O` [ACETYL TYROSINE], the entries for the “inhibition (INH)” value in the test on Staphylococcus aureus [7] and in the test with Staphylococcus aureus [9] were 47.1% and 71.5%, respectively. Also, the Activity in the test with Staphylococcus aureus [8] is given as 47.5%; in the test with Staphylococcus aureus [10], 19.9%.
Regarding `CC1CCC(C(C)C)C(O)C1` (stereo not drawn) [MENTHOL], the inhibition at 3200 µM in the test with Staphylococcus aureus [32] was found to be 24.4%. The compound further registered an inhibition at 6400 µM with Staphylococcus aureus [33] of 1.8%. Further, the Activity with Staphylococcus aureus [34] is 119.5%; in the test on Staphylococcus aureus [35], 32.2%.
With `NC(=O)c1ccccc1O` [SALICYLAMIDE], the entries for the “inhibition (INH)” value in the test on Staphylococcus aureus [7] and with Staphylococcus aureus [9] were 11.3% and 49.2%, respectively. In addition, the Activity turned out to be 61.5% in the test on Staphylococcus aureus [8] and 14.5% in the test with Staphylococcus aureus [10].
In the test on Staphylococcus aureus [36], `CCCCCCCCCCCC1=NCC[N+]1(CCOCC(=O)[O-])CC(=O)[O-].[Na+].[Na+].[OH-]` (stereo not drawn) [DISODIUM LAUROAMPHODIACETATE] came in with an inhibition at 10700 µM of 1%. In the test with Staphylococcus aureus [37], this compound yielded an Activity of 11.3%.
